Laboratory results: ChEMBL document CHEMBL5390313, “Highly Potent Peptide Therapeutics To Prevent Protein Aggregation in Huntington's Disease” (ACS Med Chem Lett, 2023)
The source made the active and inactive calls. No cut-off for these calls is given here.

Experiments:
[1] = system: Huntingtin (Homo sapiens), P42858 [UNDEFINED MUTATION]; assay: Inhibition of TEV protease-induced 6His-GST tagged huntingtin polyQ 103 mutant (unknown origin) aggregation assessed as decrease in fibril length at 10 uM incubated for 24 hrs by AFM imaging analysis relative to control; parameters: scale not given: the % may be the effect or the level left
Huntingtin (Homo sapiens), P42858 [UNDEFINED MUTATION], sequence (P42858 whole entry, looked up, change not shown): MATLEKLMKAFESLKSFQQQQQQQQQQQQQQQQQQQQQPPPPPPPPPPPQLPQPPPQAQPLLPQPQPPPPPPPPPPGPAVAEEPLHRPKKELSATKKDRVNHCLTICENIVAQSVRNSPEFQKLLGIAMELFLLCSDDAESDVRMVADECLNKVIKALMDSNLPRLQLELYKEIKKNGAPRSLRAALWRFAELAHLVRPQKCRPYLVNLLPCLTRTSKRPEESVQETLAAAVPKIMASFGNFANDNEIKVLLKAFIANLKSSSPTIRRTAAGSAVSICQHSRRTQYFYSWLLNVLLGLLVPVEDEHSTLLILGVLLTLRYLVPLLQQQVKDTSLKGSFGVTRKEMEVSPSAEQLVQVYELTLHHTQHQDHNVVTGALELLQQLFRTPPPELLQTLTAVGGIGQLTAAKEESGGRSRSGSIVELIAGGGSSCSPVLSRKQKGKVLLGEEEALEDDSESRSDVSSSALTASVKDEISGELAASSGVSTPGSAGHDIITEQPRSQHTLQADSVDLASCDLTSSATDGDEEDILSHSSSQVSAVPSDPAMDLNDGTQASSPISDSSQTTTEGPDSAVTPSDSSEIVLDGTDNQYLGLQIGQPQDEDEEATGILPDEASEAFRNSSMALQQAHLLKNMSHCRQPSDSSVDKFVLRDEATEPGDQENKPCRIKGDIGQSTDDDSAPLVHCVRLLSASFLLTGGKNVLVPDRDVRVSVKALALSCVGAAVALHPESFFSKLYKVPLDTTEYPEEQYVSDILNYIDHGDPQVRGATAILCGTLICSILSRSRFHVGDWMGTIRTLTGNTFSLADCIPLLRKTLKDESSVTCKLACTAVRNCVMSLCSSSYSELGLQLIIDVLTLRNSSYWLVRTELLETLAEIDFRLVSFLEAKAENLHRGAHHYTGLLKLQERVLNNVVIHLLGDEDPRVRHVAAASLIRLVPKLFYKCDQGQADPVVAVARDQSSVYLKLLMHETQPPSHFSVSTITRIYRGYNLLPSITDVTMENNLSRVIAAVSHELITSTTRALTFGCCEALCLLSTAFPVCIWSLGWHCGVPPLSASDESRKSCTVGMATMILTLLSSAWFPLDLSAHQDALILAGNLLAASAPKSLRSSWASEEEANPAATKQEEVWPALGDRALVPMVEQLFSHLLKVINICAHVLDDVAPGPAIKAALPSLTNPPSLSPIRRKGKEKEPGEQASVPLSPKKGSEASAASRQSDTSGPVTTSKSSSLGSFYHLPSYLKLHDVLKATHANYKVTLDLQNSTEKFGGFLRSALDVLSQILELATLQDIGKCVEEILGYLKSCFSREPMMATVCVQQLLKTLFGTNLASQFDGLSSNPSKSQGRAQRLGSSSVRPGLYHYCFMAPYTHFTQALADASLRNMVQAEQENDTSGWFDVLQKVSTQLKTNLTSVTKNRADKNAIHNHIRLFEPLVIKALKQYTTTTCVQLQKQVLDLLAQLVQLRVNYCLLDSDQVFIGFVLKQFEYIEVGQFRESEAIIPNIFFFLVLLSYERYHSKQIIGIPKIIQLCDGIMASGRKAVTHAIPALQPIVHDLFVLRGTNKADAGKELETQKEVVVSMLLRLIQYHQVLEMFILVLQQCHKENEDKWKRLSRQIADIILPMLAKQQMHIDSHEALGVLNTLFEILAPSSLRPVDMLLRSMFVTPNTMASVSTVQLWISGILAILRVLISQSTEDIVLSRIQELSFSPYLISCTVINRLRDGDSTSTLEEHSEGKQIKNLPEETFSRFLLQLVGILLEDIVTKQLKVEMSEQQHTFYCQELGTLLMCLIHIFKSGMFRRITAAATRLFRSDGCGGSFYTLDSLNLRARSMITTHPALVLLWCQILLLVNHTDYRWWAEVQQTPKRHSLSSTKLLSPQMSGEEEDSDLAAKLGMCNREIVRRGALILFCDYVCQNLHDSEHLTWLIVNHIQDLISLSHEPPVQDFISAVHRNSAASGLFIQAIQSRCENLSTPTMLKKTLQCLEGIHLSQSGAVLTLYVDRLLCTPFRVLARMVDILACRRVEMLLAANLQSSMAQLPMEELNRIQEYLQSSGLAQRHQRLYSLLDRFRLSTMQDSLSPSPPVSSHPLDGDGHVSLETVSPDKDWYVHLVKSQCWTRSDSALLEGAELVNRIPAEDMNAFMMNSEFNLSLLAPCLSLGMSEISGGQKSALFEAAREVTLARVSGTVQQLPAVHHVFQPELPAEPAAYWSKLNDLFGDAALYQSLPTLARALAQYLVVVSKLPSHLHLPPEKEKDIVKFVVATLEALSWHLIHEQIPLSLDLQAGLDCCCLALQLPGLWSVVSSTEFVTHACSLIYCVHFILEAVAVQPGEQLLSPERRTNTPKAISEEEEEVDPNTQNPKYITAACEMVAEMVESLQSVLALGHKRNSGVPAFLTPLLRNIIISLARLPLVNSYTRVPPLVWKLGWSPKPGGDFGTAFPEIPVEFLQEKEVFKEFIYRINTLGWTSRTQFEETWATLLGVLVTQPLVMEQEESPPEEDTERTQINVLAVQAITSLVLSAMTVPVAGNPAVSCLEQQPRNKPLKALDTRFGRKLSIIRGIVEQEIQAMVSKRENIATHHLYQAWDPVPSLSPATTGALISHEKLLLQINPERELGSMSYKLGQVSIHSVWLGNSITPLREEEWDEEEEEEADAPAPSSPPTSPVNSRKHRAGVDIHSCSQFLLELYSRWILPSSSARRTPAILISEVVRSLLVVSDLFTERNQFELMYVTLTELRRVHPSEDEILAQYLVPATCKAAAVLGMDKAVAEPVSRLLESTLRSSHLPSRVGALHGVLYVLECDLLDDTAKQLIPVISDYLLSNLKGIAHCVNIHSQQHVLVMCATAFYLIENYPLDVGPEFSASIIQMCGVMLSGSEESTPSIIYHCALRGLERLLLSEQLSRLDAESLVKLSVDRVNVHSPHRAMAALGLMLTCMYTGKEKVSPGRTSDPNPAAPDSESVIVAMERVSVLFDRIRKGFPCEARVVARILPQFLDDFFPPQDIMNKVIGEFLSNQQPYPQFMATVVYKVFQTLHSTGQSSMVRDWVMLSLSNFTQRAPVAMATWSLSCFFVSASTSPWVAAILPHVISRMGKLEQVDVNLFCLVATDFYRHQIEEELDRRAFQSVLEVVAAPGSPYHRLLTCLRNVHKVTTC
How it was run: (§1)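 AFM imaging of Htt fibrils grown for 2 h after TEV cleavage in TEV cleavage buffer (pH 8.0). Peptide was then added, defining t = 0 h. Fibril length was measured at 0, 4, 8 and 24 h and reported as the mean length of 100 fibrils with standard deviation at each time point.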

[2] = system: Huntingtin (Homo sapiens), P42858 [UNDEFINED MUTATION]; assay: Inhibition of TEV protease-induced 6His-GST tagged huntingtin polyQ 103 mutant (unknown origin) aggregation assessed as decrease in individual fibers at 10 uM measured after 2 to 24 hrs by AFM imaging analysis; settings: time 2-24 hrs
How it was run: (§2)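 AFM imaging of Htt aggregates after TEV cleavage. Fibrils were allowed to grow for 2 h, then peptide or nothing (control) was added, defining t = 0 h. Images were taken over 0–24 h and scored for spherical oligomers, individual fibrils, branching and aggregate clusters.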

[3] = system: Huntingtin (Homo sapiens), P42858 [UNDEFINED MUTATION]; assay: Inhibition of TEV protease-induced 6His-GST tagged wildtype huntingtin polyQ 25 (unknown origin) aggregation assessed as decrease in individual fibers at 10 uM measured after 2 to 24 hrs by AFM imaging analysis; settings: time 2-24 hrs; how it was run: as §2
[4] = system: Huntingtin (Homo sapiens), P42858 [UNDEFINED MUTATION]; assay: (§3) Inhibition of TEV protease-induced 6His-GST tagged huntingtin polyQ 46 mutant (unknown origin) aggregation expressed in Escherichia coli BL21(DE3) assessed as relative fluorescence unit at 1:1 molar ratio incubated for 16 hrs by ThT fluorescence based spectrophotometer analysis (reference value: 692 a.u.)
How it was run: (§4)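 Aggregation started by TEV protease addition, with ThT readings beginning right after cleavage. Peptide added equimolar (1:1) to each Htt protein. Fluorescence was followed at 37 °C for at least 16 h, with excitation at 438 nm and emission at 495 nm. The end-point value at 16 h is averaged over triplicates.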

[5] = system: Huntingtin (Homo sapiens), P42858 [UNDEFINED MUTATION]; assay: Inhibition of TEV protease-induced 6His-GST tagged huntingtin polyQ 46 mutant (unknown origin) aggregation assessed as reduction of spherical oligomers at 10 uM measured immediately by AFM imaging analysis; how it was run: as §2
[6] = system: Huntingtin (Homo sapiens), P42858 [UNDEFINED MUTATION]; assay: as §3, with “tagged wildtype” for “tagged”, “25” for “46 mutant”, “666” for “692”; how it was run: as §4
[7] = system: Huntingtin (Homo sapiens), P42858 [UNDEFINED MUTATION]; assay: Inhibition of TEV protease-induced 6His-GST tagged huntingtin polyQ 46 mutant (unknown origin) aggregation assessed as decrease in fibril length at 10 uM measured after 2 to 12 hrs by AFM imaging analysis; settings: time 2-12 hrs
[8] = system: Huntingtin (Homo sapiens), P42858 [UNDEFINED MUTATION]; assay: Inhibition of TEV protease-induced 6His-GST tagged wildtype huntingtin polyQ 25 (unknown origin) aggregation assessed as decrease in fibril length at 10 uM incubated for 24 hrs by AFM imaging analysis relative to control; parameters: scale not given: the % may be the effect or the level left; how it was run: as §1
[9] = system: Huntingtin (Homo sapiens), P42858 [UNDEFINED MUTATION]; assay: Inhibition of TEV protease-induced 6His-GST tagged huntingtin polyQ 103 mutant (unknown origin) aggregation assessed as decrease in fibril length at 10 uM measured after 2 to 12 hrs by AFM imaging analysis; settings: time 2-12 hrs
[10] = system: Huntingtin (Homo sapiens), P42858 [UNDEFINED MUTATION]; assay: Inhibition of TEV protease-induced 6His-GST tagged huntingtin polyQ 103 mutant (unknown origin) aggregation assessed as reduction in individual fibrils at 10 uM measured immediately by AFM imaging analysis; how it was run: as §2
[11] = system: Huntingtin (Homo sapiens), P42858 [UNDEFINED MUTATION]; assay: Inhibition of TEV protease-induced 6His-GST tagged huntingtin polyQ 103 mutant (unknown origin) aggregation assessed as decrease in fibril branching at 10 uM measured after 4 to 24 hrs by AFM imaging analysis; settings: time 4-24 hrs; how it was run: as §2
[12] = system: Huntingtin (Homo sapiens), P42858 [UNDEFINED MUTATION]; assay: as §3, with “103” for “46”, “1235” for “692”; how it was run: as §4
[13] = system: Huntingtin (Homo sapiens), P42858 [UNDEFINED MUTATION]; assay: Inhibition of TEV protease-induced 6His-GST tagged huntingtin polyQ 103 mutant (unknown origin) aggregation assessed as isolated fibrils at 10 uM measured after 4 to 8 hrs by AFM imaging analysis; settings: time 4-8 hrs
[14] = system: Huntingtin (Homo sapiens), P42858 [UNDEFINED MUTATION]; assay: Inhibition of TEV protease-induced 6His-GST tagged wildtype huntingtin polyQ 25 (unknown origin) aggregation assessed as reduction of spherical oligomers at 10 uM measured immediately by AFM imaging analysis
[15] = system: Huntingtin (Homo sapiens), P42858 [UNDEFINED MUTATION]; assay: Inhibition of TEV protease-induced 6His-GST tagged huntingtin polyQ 103 mutant (unknown origin) aggregation assessed as decrease in fibril clustering at 10 uM measured after 24 hrs by AFM imaging analysis; how it was run: as §2
[16] = system: Huntingtin (Homo sapiens), P42858 [UNDEFINED MUTATION]; assay: Inhibition of TEV protease-induced 6His-GST tagged huntingtin polyQ 103 mutant (unknown origin) aggregation assessed as reduction of spherical oligomers at 10 uM measured immediately by AFM imaging analysis; how it was run: as §2
[17] = system: Huntingtin (Homo sapiens), P42858 [UNDEFINED MUTATION]; assay: Inhibition of TEV protease-induced 6His-GST tagged huntingtin polyQ 46 mutant (unknown origin) aggregation assessed as decrease in individual fibers at 10 uM measured after 2 to 24 hrs by AFM imaging analysis; settings: time 2-24 hrs; how it was run: as §2
[18] = system: Huntingtin (Homo sapiens), P42858 [UNDEFINED MUTATION]; assay: Inhibition of TEV protease-induced 6His-GST tagged huntingtin polyQ 46 mutant (unknown origin) aggregation assessed as decrease in fibril length at 10 uM incubated for 24 hrs by AFM imaging analysis relative to control; parameters: scale not given: the % may be the effect or the level left; how it was run: as §1

Activity [1] [%]	inhibition [2]	inhibition [3]	RFU [4] [a.u.]	inhibition [5]	RFU [6] [a.u.]	inhibition [7]	Activity [8] [%]	inhibition [9]	inhibition [10]	inhibition [11]	RFU [12] [a.u.]	inhibition [13]	inhibition [14]	inhibition [15]	inhibition [16]	inhibition [17]	Activity [18] [%]	Structure (SMILES)
28	Active	Active	634	inactive	552	Active	25.6	Active	inactive	Active	431	Active	inactive	Active	inactive	Active	17.3	CSCC[C@H](NC(=O)[C@@H](N)Cc1c[nH]c2ccccc12)C(=O)N[C@@H](Cc1ccccc1)C(=O)N1CCC[C@H]1C(=O)N[C@@H](CO)C(=O)N[C@@H](CC(C)C)C(=O)N[C@@H](CCCCN)C(=O)N[C@@H](CC(C)C)C(=O)N[C@@H](CC(C)C)C(=O)N[C@@H](CC(=O)O)C(=O)N[C@@H](Cc1ccc(O)cc1)C(=O)N[C@@H](Cc1c[nH]cn1)C(=O)O
22.7	Active	Active	500	inactive	459	Active	38.3	Active	inactive	Active	433	Active	inactive	Active	inactive	Active	17.6	CSCC[C@H](NC(=O)[C@H](CO)NC(=O)[C@H](Cc1c[nH]cn1)NC(=O)[C@H](CC(C)C)NC(=O)CNC(=O)[C@@H](N)Cc1c[nH]cn1)C(=O)N[C@@H](Cc1c[nH]cn1)C(=O)N[C@@H](CC(N)=O)C(=O)N[C@@H](CCCCN)C(=O)N[C@@H](CC(C)C)C(=O)N[C@@H](CC(C)C)C(=O)N[C@@H](CCC(N)=O)C(=O)N[C@H](C(=O)O)[C@@H](C)O
36.7	Active	Active	357	inactive	424	Active	42.9	Active	inactive	Active	564	Active	inactive	Active	inactive	Active	24.9	CC(C)C[C@H](NC(=O)CNC(=O)[C@H](CC(C)C)NC(=O)[C@H](CO)NC(=O)[C@H](CC(N)=O)NC(=O)[C@H](C)NC(=O)CNC(=O)[C@H](Cc1c[nH]cn1)NC(=O)[C@@H](N)Cc1c[nH]cn1)C(=O)N[C@H](C(=O)N[C@@H](CCC(N)=O)C(=O)N[C@@H](CO)C(=O)O)C(C)C
